Here are results for one molecule from ChEMBL document CHEMBL4350961, “Discovery of Pyrrolo[3,2- d]pyrimidin-4-one Derivatives as a New Class of Potent and Cell-Active Inhibitors of P300/CBP-Associated Factor Bromodomain” (J Med Chem, 2019).

Test [1] has as its target Bromodomain-containing protein 2 (Homo sapiens) (UniProt P25440). As to the kind of experiment: Binding affinity to human partial length BRD2 bromodomain 2 isoform 1 (E348 to D455 residues) expressed in bacterial expression system at 1 uM by BROMOscan assay. In a few lines: (§1)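 BROMOscan bromodomain cross-screen run by an outside service, compound at 1 µM against 32 recombinant bromodomains. Binding given as percent of control.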

Test [2] deals with ATPase family AAA domain-containing protein 2B (Homo sapiens) (UniProt Q9ULI0). As to the kind of experiment: Binding affinity to human partial length ATAD2B (Q955 to R1082 residues) expressed in bacterial expression system at 1 uM by BROMOscan assay. In a few lines: as §1
For test [3], the target named is Protein-tyrosine kinase 2-beta (Homo sapiens) (UniProt Q14289). As to the kind of experiment: Inhibition of recombinant full-length human Pyk2 at 10 uM using poly(Glu, Tyr) 4:1 as substrate measured after 40 mins in presence of [gamma33P]ATP by scintillation counting method.
For test [4], the target named is Histone acetyltransferase KAT2A (Homo sapiens, UniProt Q92830). As to the kind of experiment: Binding affinity to human partial length GCN5L2 (E726 to K837 residues) expressed in bacterial expression system at 1 uM by BROMOscan assay. An outline of the steps: as §1
In test [5] the target is Bromodomain-containing protein 3 (Homo sapiens) (UniProt Q15059). As to the kind of experiment: Binding affinity to human partial length BRD3 bromodomain 1 (P24 to E144 residues) expressed in bacterial expression system at 1 uM by BROMOscan assay. An outline of the steps:
as §1

Test [6] has as its system PI3-kinase p110-alpha/p85-alpha (Homo sapiens), P27986+P42336 [E542K]. As to the kind of experiment: Inhibition of recombinant full-length mouse PI3K p110alpha/p85alpha E542K mutant at 10 uM using phosphatidylinositol-4, 5-bisphosphate as substrate measured after 40 mins by HTRF assay. The class given is protein-complex assay.
Test [7] has as its target Tyrosine-protein kinase CSK (Homo sapiens) (UniProt P41240). As to the kind of experiment: Inhibition of full-length recombinant human CSK at 10 uM using poly(Glu, Tyr) 4:1 as substrate measured after 40 mins in presence of [gamma33P]ATP by scintillation counting method. In a few lines:
(§2)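 Kinase panel of 422 kinases screened by Eurofins KinaseProfiler at a single test-compound concentration of 10 µM.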

Test [8] has as its target Hepatocyte growth factor receptor (Homo sapiens) (UniProt P08581). As to the kind of experiment: Inhibition of recombinant human MET A1209G/V1290L mutant (974 to end residues) at 10 uM using KKKGQEEEYVFIE as substrate measured after 40 mins in presence of [gamma33P]ATP by scintillation counting method.
In test [9] the target is Serine/threonine-protein kinase TBK1 (Homo sapiens) (UniProt Q9UHD2). As to the kind of experiment: Inhibition of recombinant full-length human TBK1 at 10 uM using KRRRALS(p)VASLPGL as substrate measured after 40 mins in presence of [gamma33P]ATP by scintillation counting method.
Test [10] addresses Mitogen-activated protein kinase 13 (Homo sapiens) (UniProt O15264). Briefly: Inhibition of recombinant full-length human SAPK4 at 10 uM using myelin basic protein as substrate measured after 40 mins in presence of [gamma33P]ATP by scintillation counting method.
The target of test [11] is Aurora kinase C (Homo sapiens) (UniProt Q9UQB9). As to the kind of experiment: Inhibition of recombinant human AURKC (35 to end residues) at 10 uM using AKRRRLSSLRA as substrate measured after 40 mins in presence of [gamma33P]ATP by scintillation counting method.
The species named for another test is Mus musculus. Briefly: Inhibition of recombinant full-length mouse PI3K p110alpha/p85alpha E545K mutant at 10 uM using phosphatidylinositol-4, 5-bisphosphate as substrate measured after 40 mins by HTRF assay.
The species named for the next test is Homo sapiens. As to the kind of experiment: Inhibition of recombinant human MARK1 T20S mutant (2 to end residues) at 10 uM using KKKVSRSGLYRSPSMPENLNRPR as substrate measured after 40 mins in presence of [gamma33P]ATP by scintillation counting method.
For test [12], the target named is Maternal embryonic leucine zipper kinase (Homo sapiens) (UniProt Q14680). As to the kind of experiment: Inhibition of recombinant human MELK (1 to 340 residues) at 10 uM using KKLNRTLSFAEPG as substrate measured after 40 mins in presence of [gamma33P]ATP by scintillation counting method.
For test [13], the system named is Epidermal growth factor receptor (Homo sapiens), P00533 [L861Q]. Briefly: Inhibition of recombinant human EGFR L861Q mutant (696 to end residues) at 10 uM using poly(Glu, Tyr) 4:1 as substrate measured after 40 mins in presence of [gamma33P]ATP by scintillation counting method.
For test [14], the target named is Cyclin-dependent kinase 5/CDK5 activator 1 (Homo sapiens) (UniProt Q00535+Q15078). As to the kind of experiment: Inhibition of recombinant full-length human CDK5/p25 at 10 uM using histone H1 as substrate measured after 40 mins in presence of [gamma33P]ATP by scintillation counting method. The class given is protein-complex assay.
Test [15] concerns the target Ephrin type-A receptor 8 (Homo sapiens) (UniProt P29322). As to the kind of experiment: Inhibition of recombinant human EphA8 (615 to 911 residues) at 10 uM using KTFCGTPEYLAPEVRREPRILSEEEQEMFRDFDYIADWC as substrate measured after 40 mins in presence of [gamma33P]ATP by scintillation counting method.
For test [16], the target named is Testis-specific serine/threonine-protein kinase 3 (Homo sapiens) (UniProt Q96PN8). As to the kind of experiment: Inhibition of recombinant full-length human TSSK3 at 10 uM using AMARAASAAALARRR as substrate measured after 40 mins in presence of [gamma33P]ATP by scintillation counting method.
For test [17], the target named is Serine/threonine-protein kinase N2 (Homo sapiens) (UniProt Q16513). Briefly: Inhibition of human PRK2 (501 to end residues) using AKRRRLSSLRA as substrate measured after 40 mins in presence of [gamma33P]ATP by scintillation counting method. In a few lines:
as §2

Test [18] deals with Ephrin type-B receptor 3 (Homo sapiens) (UniProt P54753). Briefly: Inhibition of recombinant human EphB3 (599 to 920 residues) at 10 uM using poly (Glu, Tyr) 4:1 as substrate measured after 40 mins in presence of [gamma33P]ATP by scintillation counting method.
In test [19] the target is Chromatin remodeling regulator CECR2 (Homo sapiens) (UniProt Q9BXF3). Briefly: Binding affinity to human partial length CECR2 (P423 to D543 residues) expressed in bacterial expression system at 1 uM by BROMOscan assay. In a few lines:
as §1

Test [20] concerns the target Calcium/calmodulin-dependent protein kinase type II subunit beta (Homo sapiens) (UniProt Q13554). Briefly: Inhibition of recombinant full-length human CaMK2beta (1 to 315 residues) at 10 uM using calmodulin as substrate measured after 40 mins in presence of [gamma33P]ATP by scintillation counting method.
In test [21] the target is Tau-tubulin kinase 1 (Homo sapiens) (UniProt Q5TCY1). As to the kind of experiment: Inhibition of human TTBK1 (1 to 479 residues) using Casein as substrate measured after 40 mins in presence of [gamma33P]ATP by scintillation counting method.
In test [22] the target is NUAK family SNF1-like kinase 1 (Homo sapiens) (UniProt O60285). As to the kind of experiment: Inhibition of recombinant human ARK5 (2 to end residues) at 10 uM using KKKVSRSGLYRSPSMPENLNRPR as substrate measured after 40 mins in presence of [gamma33P]ATP by scintillation counting method.

The source made the active and inactive calls. The calls are words filed in the database; no cut-off is given here.

Chain of Calcium/calmodulin-dependent protein kinase type II subunit beta (Homo sapiens) (Q13554 whole entry, the tested form may be a part): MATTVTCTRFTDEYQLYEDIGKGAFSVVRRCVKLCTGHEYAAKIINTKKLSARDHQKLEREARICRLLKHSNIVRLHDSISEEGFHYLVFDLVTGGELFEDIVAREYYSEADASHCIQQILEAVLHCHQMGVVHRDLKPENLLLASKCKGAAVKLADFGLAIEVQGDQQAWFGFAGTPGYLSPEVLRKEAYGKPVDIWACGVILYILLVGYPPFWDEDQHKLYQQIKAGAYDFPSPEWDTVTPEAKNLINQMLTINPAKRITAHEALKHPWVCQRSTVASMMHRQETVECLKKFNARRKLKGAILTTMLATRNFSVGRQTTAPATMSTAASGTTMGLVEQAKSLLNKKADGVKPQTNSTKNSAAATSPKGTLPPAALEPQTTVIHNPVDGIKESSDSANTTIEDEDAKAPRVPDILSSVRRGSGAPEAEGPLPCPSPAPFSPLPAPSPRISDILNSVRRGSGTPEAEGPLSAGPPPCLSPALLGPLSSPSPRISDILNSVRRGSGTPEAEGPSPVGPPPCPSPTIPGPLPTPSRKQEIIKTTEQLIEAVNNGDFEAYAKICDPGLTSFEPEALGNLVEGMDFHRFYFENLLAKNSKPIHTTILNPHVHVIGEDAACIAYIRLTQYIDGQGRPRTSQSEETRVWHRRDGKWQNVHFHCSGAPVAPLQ
Chain of Histone acetyltransferase KAT2A (Q92830 2-837 limits assumed): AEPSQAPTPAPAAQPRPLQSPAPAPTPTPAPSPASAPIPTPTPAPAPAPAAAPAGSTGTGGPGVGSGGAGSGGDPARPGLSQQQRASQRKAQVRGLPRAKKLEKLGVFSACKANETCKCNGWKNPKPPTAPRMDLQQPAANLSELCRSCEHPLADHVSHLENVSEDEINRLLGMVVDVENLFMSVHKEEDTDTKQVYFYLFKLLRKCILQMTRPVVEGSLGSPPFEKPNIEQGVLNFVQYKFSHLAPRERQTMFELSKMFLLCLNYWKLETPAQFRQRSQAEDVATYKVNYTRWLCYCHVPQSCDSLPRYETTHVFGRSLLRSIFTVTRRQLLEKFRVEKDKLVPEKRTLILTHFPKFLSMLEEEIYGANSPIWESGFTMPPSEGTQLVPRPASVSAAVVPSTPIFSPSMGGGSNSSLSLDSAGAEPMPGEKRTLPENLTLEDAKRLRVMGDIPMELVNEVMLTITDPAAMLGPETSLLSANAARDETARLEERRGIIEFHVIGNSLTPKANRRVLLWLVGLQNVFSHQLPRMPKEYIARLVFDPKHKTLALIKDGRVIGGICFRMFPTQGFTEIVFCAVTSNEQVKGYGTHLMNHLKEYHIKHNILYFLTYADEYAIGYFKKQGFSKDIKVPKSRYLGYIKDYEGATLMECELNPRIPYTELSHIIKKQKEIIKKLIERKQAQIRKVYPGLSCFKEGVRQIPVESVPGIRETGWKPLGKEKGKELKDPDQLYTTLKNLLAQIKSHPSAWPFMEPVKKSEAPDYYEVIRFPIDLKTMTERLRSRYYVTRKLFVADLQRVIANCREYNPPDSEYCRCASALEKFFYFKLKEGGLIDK
Chain of Ephrin type-A receptor 8 (Homo sapiens) (P29322 whole entry, the tested form may be a part): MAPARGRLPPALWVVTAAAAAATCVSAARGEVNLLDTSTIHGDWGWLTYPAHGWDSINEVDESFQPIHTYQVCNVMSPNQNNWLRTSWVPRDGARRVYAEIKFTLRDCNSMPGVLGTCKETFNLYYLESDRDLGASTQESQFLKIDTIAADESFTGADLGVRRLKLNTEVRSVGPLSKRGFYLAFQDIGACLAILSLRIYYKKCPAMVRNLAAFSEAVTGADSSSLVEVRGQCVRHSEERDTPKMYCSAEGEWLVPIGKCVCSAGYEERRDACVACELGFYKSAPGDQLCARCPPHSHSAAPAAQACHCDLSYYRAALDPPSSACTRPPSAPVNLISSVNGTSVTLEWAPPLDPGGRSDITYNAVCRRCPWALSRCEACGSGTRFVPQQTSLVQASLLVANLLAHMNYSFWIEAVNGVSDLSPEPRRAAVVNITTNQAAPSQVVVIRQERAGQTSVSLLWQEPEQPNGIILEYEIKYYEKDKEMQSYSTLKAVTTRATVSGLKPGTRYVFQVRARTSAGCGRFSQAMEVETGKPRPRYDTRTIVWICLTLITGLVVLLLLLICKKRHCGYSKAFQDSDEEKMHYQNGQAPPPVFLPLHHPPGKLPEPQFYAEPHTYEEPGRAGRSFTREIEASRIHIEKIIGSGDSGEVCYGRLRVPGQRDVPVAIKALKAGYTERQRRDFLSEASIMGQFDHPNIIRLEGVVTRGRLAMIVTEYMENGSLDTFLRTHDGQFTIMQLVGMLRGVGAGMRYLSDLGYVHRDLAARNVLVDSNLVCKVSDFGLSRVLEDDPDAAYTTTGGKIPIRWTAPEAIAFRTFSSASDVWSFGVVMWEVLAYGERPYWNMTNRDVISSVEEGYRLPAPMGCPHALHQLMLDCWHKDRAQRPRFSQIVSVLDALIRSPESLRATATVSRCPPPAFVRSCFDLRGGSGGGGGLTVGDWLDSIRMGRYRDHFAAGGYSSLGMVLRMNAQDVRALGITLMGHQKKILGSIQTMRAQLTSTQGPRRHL
Chain of Mitogen-activated protein kinase 13 (Homo sapiens) (O15264 whole entry): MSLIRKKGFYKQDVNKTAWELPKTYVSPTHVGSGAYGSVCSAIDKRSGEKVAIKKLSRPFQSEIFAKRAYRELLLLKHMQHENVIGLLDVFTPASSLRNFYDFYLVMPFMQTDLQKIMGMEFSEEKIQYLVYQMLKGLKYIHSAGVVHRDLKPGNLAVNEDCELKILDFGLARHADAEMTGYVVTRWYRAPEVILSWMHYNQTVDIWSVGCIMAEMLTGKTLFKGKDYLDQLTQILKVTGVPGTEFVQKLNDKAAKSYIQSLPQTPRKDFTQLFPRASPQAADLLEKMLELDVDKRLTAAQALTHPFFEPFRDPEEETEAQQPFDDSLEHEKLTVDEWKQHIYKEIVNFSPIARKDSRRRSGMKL
Chain of Serine/threonine-protein kinase N2 (Homo sapiens) (Q16513 whole entry, looked up): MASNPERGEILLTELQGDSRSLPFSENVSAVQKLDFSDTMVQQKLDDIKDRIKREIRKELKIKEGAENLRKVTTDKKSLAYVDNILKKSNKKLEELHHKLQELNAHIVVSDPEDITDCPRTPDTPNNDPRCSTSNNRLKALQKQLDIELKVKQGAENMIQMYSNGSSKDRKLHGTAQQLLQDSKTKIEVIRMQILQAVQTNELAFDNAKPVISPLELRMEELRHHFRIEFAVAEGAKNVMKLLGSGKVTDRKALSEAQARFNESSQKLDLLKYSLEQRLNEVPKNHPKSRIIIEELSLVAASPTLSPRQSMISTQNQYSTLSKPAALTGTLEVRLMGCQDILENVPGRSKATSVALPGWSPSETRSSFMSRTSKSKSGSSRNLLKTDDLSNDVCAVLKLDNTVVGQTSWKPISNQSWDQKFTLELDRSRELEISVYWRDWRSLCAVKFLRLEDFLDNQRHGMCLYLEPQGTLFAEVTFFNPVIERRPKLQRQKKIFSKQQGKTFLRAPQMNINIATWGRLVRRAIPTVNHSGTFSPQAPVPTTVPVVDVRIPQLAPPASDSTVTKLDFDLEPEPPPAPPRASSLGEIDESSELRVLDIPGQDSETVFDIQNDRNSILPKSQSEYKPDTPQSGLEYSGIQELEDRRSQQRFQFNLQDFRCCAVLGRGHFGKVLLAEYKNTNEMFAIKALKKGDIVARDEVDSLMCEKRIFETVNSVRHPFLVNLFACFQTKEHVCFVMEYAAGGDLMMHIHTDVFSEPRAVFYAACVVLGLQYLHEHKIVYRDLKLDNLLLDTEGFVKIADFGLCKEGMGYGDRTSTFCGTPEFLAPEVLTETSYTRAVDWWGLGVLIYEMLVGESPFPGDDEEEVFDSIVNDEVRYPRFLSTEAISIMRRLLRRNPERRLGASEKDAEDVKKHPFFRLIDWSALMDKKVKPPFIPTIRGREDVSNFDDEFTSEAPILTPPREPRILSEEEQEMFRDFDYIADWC
Chain of Cyclin-dependent kinase 5/CDK5 activator 1 (Homo sapiens) (Q00535 whole entry, the tested form may be a part): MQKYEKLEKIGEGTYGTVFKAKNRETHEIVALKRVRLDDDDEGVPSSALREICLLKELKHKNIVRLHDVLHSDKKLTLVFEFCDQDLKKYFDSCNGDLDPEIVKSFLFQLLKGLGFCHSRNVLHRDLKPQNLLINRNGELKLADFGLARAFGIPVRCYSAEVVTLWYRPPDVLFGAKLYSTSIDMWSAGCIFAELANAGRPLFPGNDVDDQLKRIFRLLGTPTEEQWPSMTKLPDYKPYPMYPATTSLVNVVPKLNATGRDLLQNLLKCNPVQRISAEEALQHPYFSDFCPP
Chain of Cyclin-dependent kinase 5/CDK5 activator 1 (Homo sapiens) (Q15078 99-307 partner limits assumed): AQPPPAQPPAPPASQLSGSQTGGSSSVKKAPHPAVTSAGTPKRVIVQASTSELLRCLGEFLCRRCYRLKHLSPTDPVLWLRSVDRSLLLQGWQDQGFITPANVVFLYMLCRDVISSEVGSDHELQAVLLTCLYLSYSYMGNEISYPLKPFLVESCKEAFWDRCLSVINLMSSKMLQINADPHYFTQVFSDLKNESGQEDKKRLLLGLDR
Chain of Aurora kinase C (Homo sapiens) (Q9UQB9 whole entry): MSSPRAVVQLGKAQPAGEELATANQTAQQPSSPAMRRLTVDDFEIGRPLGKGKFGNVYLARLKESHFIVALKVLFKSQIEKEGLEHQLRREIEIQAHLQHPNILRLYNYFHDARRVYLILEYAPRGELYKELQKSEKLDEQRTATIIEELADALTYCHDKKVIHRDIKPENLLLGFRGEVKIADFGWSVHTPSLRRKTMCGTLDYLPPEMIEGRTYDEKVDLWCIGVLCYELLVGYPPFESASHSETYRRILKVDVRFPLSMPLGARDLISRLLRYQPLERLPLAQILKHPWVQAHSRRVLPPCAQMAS
Chain of Testis-specific serine/threonine-protein kinase 3 (Homo sapiens) (Q96PN8 whole entry): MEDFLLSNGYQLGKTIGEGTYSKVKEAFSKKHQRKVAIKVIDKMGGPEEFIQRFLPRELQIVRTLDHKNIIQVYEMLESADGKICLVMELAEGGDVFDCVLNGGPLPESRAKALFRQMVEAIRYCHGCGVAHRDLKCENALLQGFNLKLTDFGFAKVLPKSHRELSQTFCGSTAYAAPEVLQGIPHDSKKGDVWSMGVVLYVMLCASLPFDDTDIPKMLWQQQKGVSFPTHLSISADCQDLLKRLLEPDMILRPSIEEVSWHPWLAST

Regarding `CN1C[C@H](Nc2nc3cc[nH]c3c(=O)n2C)C[C@H](c2ccc3c(c2)OCCO3)C1`, the result in test [1], in test [2] and in [5] was inactive. Further, the inhibition entry in [3], in test [6], in test [7], in test [8], in test [9] and in test [10] was “inactive” throughout. Also, the inhibition result (in [11]; in the test filed under Mus musculus; in the test filed under Homo sapiens; in test [12]; in test [13]; in test [14]) was “inactive” in each case. Besides, the inhibition entry in test [15], in [16], in test [17], in [18], in test [20] and in test [21] was “inactive” in each case. In addition, the inhibition entry in test [22] is “inactive”. In addition, the outcome in [4] and in [19] was Active.
